Results from ChEMBL document CHEMBL1122573, “Novel N-hydroxyguanidine derivatives as anticancer and antiviral agents” (J Med Chem, 1984).
In brackets after ≈: the same amount, converted by molar mass.

Legend:
Gallus gallus [1] = organism: Gallus gallus; assay: Compound dose that inhibits transformation of chick embryo fibroblasts by Rous sarcoma virus, after 15 hr of incubation was determined in vitro. Compound dose that causes 16 % inhibition was reported.; type: functional
Method in brief: (§1)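 Focus-formation assay with Rous sarcoma virus Schmidt-Ruppin subgroup D on confluent secondary chicken fibroblast monolayers (5 × 10^5 cells/plate). Compounds in DMSO (final <1%) were serially diluted from 10^-2 to 10^-5 M solutions before addition. Infection was ~150–200 focus-forming units per dish for 15 h at 37 °C. A 0.9% agar overlay held the same compound dilutions and was re-fed at day 3. Foci were scored 7–10 days post-infection, with virus-only and drug-only controls.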

Gallus gallus [2] = organism: Gallus gallus; assay: Compound dose that inhibits transformation of chick embryo fibroblasts by Rous sarcoma virus, after 15 hr of incubation was determined in vitro. Compound dose that causes 50 % inhibition was reported.; type: functional; details: read-out: ID50 (the source's name); method in brief: as §1
Gallus gallus [3] = organism: Gallus gallus; assay: Compound dose that inhibits transformation of chick embryo fibroblasts by Rous sarcoma virus, after 15 hr of incubation was determined in vitro. Compound dose that causes 84 % inhibition was reported.; type: functional; method in brief: as §1
L1210 [4] = assay: Activity against cultured L1210 leukemic cells was determined in vitro, after 48 h of incubation. Compound dose that causes 16 % inhibition was reported; type: functional, Mus musculus
Method in brief: (§2)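 L1210 cells in RPMI with 10% fetal calf serum, amino acids, vitamins and penicillin-streptomycin, seeded at 4.0–6.0 × 10^4 cells/mL in duplicate per concentration. At least six concentrations in 1:5 dilutions; 24–48 h humidified incubation under 5% CO2. Cells were counted with a Coulter counter, with untreated and Me2SO controls. ID values were derived by a previously described method.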

L1210 [5] = assay: Activity against cultured L1210 leukemic cells was determined in vitro, after 48 hr of incubation. Compound dose that causes 50 % inhibition was reported; type: functional; details: Mus musculus, L1210, 48 h; read-out: ID50 (the source's name); method in brief: as §2
L1210 [6] = assay: Activity against cultured L1210 leukemic cells was determined in vitro, after 48 hr of incubation. Compound dose that causes 84 % inhibition was reported; type: functional, Mus musculus; method in brief: as §2
[7] = Compound dose that causes lethality by 50 %, was tested in mice; type: ADME, organism-based; details: mouse, in vivo
Method in brief: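 C57 Bl/6J mice, six per dose level. Drug was ground with an equal weight of acacia and suspended in saline, then dosed intraperitoneally by body weight.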

[8] = test system: Moloney murine sarcoma virus; assay: Compound was tested for 50% inhibitory dose against Moloney sarcoma virus; type: functional; details: read-out: ID50 (the source's name)

SMILES | ID16 (Gallus gallus [1]) | IC50 (Gallus gallus [2]) | ID84 (Gallus gallus [3]) | ID16 (L1210 [4]) | IC50 (L1210 [5]) | ID84 (L1210 [6]) | LD50 [7] | IC50 [8]
Cc1ccsc1/C=N/N=C(/N)NO | 5.89 µM | 18.5 µM | 57.9 µM | 16.89 µM | 33.2 µM | 65.3 µM |  | 
N/C(=N/N=C/c1ccccn1)NO | 1.01 µM | 2.76 µM | 7.55 µM | 4.4 µM | 10.9 µM | 27 µM | 315 mg/kg | 
COc1cccc(/C=N/NC(=N)NO)c1 | 7.15 µM | 17.8 µM | 44.06 µM | 4.2 µM | 16 µM | 60.9 µM |  | 
Cc1cccc(/C=N/N=C(\N)NO)n1 | 36 µM | 114 µM | 361.3 µM | 19.76 µM | 42.1 µM | 89.6 µM |  | 
NC(/N=N/c1c(O)[nH]c2ccc(F)cc12)=N\O | 5.36 µM | 18.3 µM | 62.25 µM | 17.8 µM | 48.4 µM | 132 µM |  | 
N/C(=N\O)N/N=C/c1cccc(C(F)(F)F)c1 | 8.19 µM | 18.2 µM | 40.61 µM | 2.35 µM | 15.1 µM | 96.4 µM |  | 
N/C(=N\O)N/N=C/C1CCCCC1 | 9.11 µM | 23.4 µM | 60.4 µM | 9.34 µM | 21.2 µM | 48.4 µM |  | 
N/C(=N\O)N/N=C/c1cccs1 | 3.64 µM | 11.8 µM | 38.04 µM | 81.7 µM | 34.1 µM | 143 µM |  | 
CCCCOc1cccc(/C=N/N=C(\N)NO)c1 | 2.66 µM | 10.2 µM | 38.96 µM | 3 µM | 8.54 µM | 24.3 µM |  | 
CCCCCCOc1cccc(/C=N/N=C(\N)NO)c1 | 1.18 µM | 8.02 µM | 54.56 µM | 2.96 µM | 7.8 µM | 20.6 µM |  | 
N/C(=N\O)N/N=C/c1cccc(I)c1 | 0.9 µM | 3.45 µM | 13.33 µM | 4.07 µM | 12.5 µM | 38.5 µM | 190 mg/kg | 
N=C(NN)NO | 15.63 µM | 195 µM | 2438 µM | 57.1 µM | 126 µM | 311 µM |  | 
N=C(N)NO.O=S(=O)(O)O [HYDROXYGUANIDINE SULFATE] | 192.7 µM | 374 µM | 725.8 µM | 95.8 µM | 59.5 µM | 370 µM |  | 
N=C(N)NO [HYDROXYGUANIDINE] |  |  |  |  |  |  |  | 2 µg/mL (≈ 26.6 µM)
NC(=O)NO [HYDROXYUREA] |  |  |  | 1.99 µM | 60.6 µM | 181 µM |  | 
